Among the data in ChEMBL document CHEMBL1155251, “Efficient synthesis of the first betulonic acid-acetylene hybrids and their hepatoprotective and anti-inflammatory activity” (2009) are Activity values, retold here.

Test [1] deals with Mus musculus. In words: Antiinflammatory activity against carrageenan-induced paw edema in mouse assessed as decrease in index of hind paw edema at 20 mg/kg, po administered 1 hr prior to carrageenan challenge. The class given is functional, organism-based. The arrangement: dose 20 mg/kg. An outline of the steps:
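Outbred male mice (22–25 g), ad libitum food/water. Dosed orally at 20 mg/kg as aqueous-Tween suspension 1 h before carrageenan; controls got water–Tween. Killed by cervical dislocation 5 h after phlogogen; hind paws cut at ankle and weighed. Edema index = (treated − untreated paw weight)/untreated paw weight.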

Test [2] concerns Mus musculus. In words: Hepatoprotective activity against CCL4-induced hepatitis in mouse assessed as thiobarbiturate relative substance level at 50 mg/kg, po administered 1 hr prior to CCL4 challenge (reference value: 1.63+/- 0.24 ucat/L). The class given is functional. In outline: (§1)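 Outbred male mice (22–25 g). Acute hepatitis induced by single oral 25% CCl4 in sunflower oil. Compounds given orally as water–Tween-80 suspension 1 h before induction; controls got vehicle. At least ten animals per group. Next day, serum ALP, ALT and AST measured with standard kits; TBARS measured by an established procedure.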

For test [3], the system named is Mus musculus. The test is described as follows: Hepatoprotective activity against CCL4-induced hepatitis in mouse assessed as alkaline phosphatase level at 50 mg/kg, po administered 1 hr prior to CCL4 challenge (reference value: 18.27+/- 1.42 ucat/L). The test is classed as functional. An outline of the steps:
as §1

Test [4] deals with Mus musculus. The test is described as follows: Hepatoprotective activity against CCL4-induced hepatitis in mouse assessed as […] level at 50 mg/kg, po administered 1 hr prior to CCL4 challenge (reference value: 5.04+/- 0.72 ucat/L). The class given is functional. In outline:
as §1

Test [5] has as its system Mus musculus. In words: Hepatoprotective activity against CCL4-induced hepatitis in mouse assessed as aspartate amino transferase level at 50 mg/kg, po administered 1 hr prior to CCL4 challenge (reference value: 5.23+/- 0.76 ucat/L). The class given is functional. An outline of the steps:
as §1

Test [6] has as its system Mus musculus. The test is described as follows: Hepatoprotective activity against CCL4-induced hepatitis in mouse assessed as […] level at 20 mg/kg, po administered 1 hr prior to CCL4 challenge (reference value: 5.04+/- 0.72 ucat/L). The test is classed as functional. In outline:
as §1

The subject of test [7] is Mus musculus. The test is described as follows: Hepatoprotective activity against CCL4-induced hepatitis in mouse assessed as aspartate amino transferase level at 20 mg/kg, po administered 1 hr prior to CCL4 challenge (reference value: 5.23+/- 0.76 ucat/L). The test is classed as functional. An outline of the steps: as §1
Test [8] relates to Mus musculus. In words: Hepatoprotective activity against CCL4-induced hepatitis in mouse assessed as alkaline phosphatase level at 20 mg/kg, po administered 1 hr prior to CCL4 challenge (reference value: 18.27+/- 1.42 ucat/L). The class given is functional. An outline of the steps: as §1
Test [9] concerns Mus musculus. In words: Hepatoprotective activity against CCL4-induced hepatitis in mouse assessed as thiobarbiturate relative substance level at 20 mg/kg, po administered 1 hr prior to CCL4 challenge (reference value: 1.63+/- 0.24 ucat/L). The test is classed as functional. In outline:
as §1

Test [10] concerns Mus musculus. The test is described as follows: Hepatoprotective activity against CCL4-induced hepatitis in mouse assessed as aspartate amino transferase level at 100 mg/kg, po administered 1 hr prior to CCL4 challenge (reference value: 5.23+/- 0.76 ucat/L). The class given is functional. In outline: as §1
Test [11] has as its system Mus musculus. In words: Hepatoprotective activity against CCL4-induced hepatitis in mouse assessed as alkaline phosphatase level at 100 mg/kg, po administered 1 hr prior to CCL4 challenge (reference value: 18.27+/- 1.42 ucat/L). The test is classed as functional. In outline:
as §1

In test [12] the test system is Mus musculus. The test is described as follows: Hepatoprotective activity against CCL4-induced hepatitis in mouse assessed as […] level at 100 mg/kg, po administered 1 hr prior to CCL4 challenge (reference value: 5.04+/- 0.72 ucat/L). The test is classed as functional. An outline of the steps: as §1
The subject of test [13] is Mus musculus. In words: Hepatoprotective activity against CCL4-induced hepatitis in mouse assessed as thiobarbiturate relative substance level at 100 mg/kg, po administered 1 hr prior to CCL4 challenge (reference value: 1.63+/- 0.24 ucat/L). The class given is functional. An outline of the steps:
as §1

Calls of active or inactive are those of the source. The rule behind the calls is not given here.

Turning to `COc1ccc2c(c1)c(CC(=O)O)c(C)n2C(=O)c1ccc(Cl)cc1`, the outcome in the test on Mus musculus [1] was Active.
For the compound `C=C(C)[C@@H]1CC[C@]2(C(=O)Nc3ccc(C#CCN4CCCCC4)cc3)CC[C@]3(C)[C@H](CC[C@@H]4[C@@]5(C)CCC(=O)C(C)(C)[C@@H]5CC[C@]43C)[C@@H]12`, the Activity came out at 1.06 µmol/L in the test with Mus musculus [2], 12.8 ucat/L in the test on Mus musculus [3], 3.08 ucat/L in the test with Mus musculus [4] and 3.25 ucat/L in the test on Mus musculus [5]. Moreover, the outcome with Mus musculus [1] was Active.
For `C=C(C)[C@@H]1CC[C@]2(C(=O)Nc3ccc(C#CCN4CCOCC4)cc3)CC[C@]3(C)[C@H](CC[C@@H]4[C@@]5(C)CCC(=O)C(C)(C)[C@@H]5CC[C@]43C)[C@@H]12`, the Activity amounted to 3.21 µmol/L in the test with Mus musculus [2], 14.28 ucat/L in the test with Mus musculus [3], 3.48 ucat/L in the test with Mus musculus [4] and 5.25 ucat/L in the test with Mus musculus [5]. The outcome in the test with Mus musculus [1] was Active.
Take `C=C(C)[C@@H]1CC[C@]2(C(=O)Nc3ccc(I)cc3)CC[C@]3(C)[C@H](CC[C@@H]4[C@@]5(C)CCC(=O)C(C)(C)[C@@H]5CC[C@]43C)[C@@H]12`: the Activity with Mus musculus [6] was 2.75 ucat/L; in the test on Mus musculus [7], 3.09 ucat/L; in the test on Mus musculus [8], 10.27 ucat/L; with Mus musculus [9], 2.03 µmol/L. Besides, in the test with Mus musculus [1], the outcome was inactive.
`O=C1c2c(O)cc(O)cc2O[C@H](c2ccc(O)c(O)c2)[C@H]1O` [(+)-TAXIFOLIN]: the Activity amounted to 3.88 ucat/L with Mus musculus [10], 11.31 ucat/L with Mus musculus [11], 3.63 ucat/L in the test on Mus musculus [12] and 1.42 µmol/L in the test on Mus musculus [13].
